# Assay results pooled from the literature.
# Organism: Pseudomonas aeruginosa
# Effect on: microbial growth
SMILES,test,test system,setting,MIC
CC(C)Oc1c(NC(=O)c2ccc(NC(=O)[C@H](CC(N)=O)NC(=O)c3ccc(C#Cc4ccc(C#N)cc4)cc3)cc2)ccc(C(=O)Nc2ccc(C(=O)O)cc2)c1O,,PA14,,> 64 µg/mL
CCCNc1nc(N(C)C)c2c(c1O)C(=O)C1=C(O)[C@]3(O)C(=O)C(C(N)=O)=C(O)[C@@H](N(C)C)[C@@H]3C[C@@H]1C2.Cl.Cl,broth dilution,ATCC27853,,> 32 µg/mL
O=C(CCCCCCCCCC[P+](c1ccccc1)(c1ccccc1)c1ccccc1)Nc1cc(O)c(O)c(O)c1.[Br-],broth dilution,ATCC27853,18 h,> 32 µg/mL
O=[N+]([O-])c1ccc(-c2nc3cc(F)ccc3[nH]2)o1,broth dilution,ATCC27853,,> 64 µg/mL
CC(C)Oc1c(NC(=O)c2ccc(NC(=O)[C@H](CC(N)=O)NC(=O)c3ccc(NC(=O)c4cc(=O)c(O)c[nH]4)cc3)cc2)ccc(C(=O)Nc2ccc(C(=O)O)cc2)c1O,,PA14,,> 64 µg/mL
COc1c(C)c(OC(=O)c2ccc(C)cc2)c(C)c(O)c1C(=O)/C=C/c1ccccc1,broth dilution,ATCC27853,,5000 µg/mL
CC1(C)SC2C(NC(=O)C(NC(=O)C3=C(O)C4(CC4)NC3=O)c3ccccc3)C(=O)N2C1C(=O)O (centres unmarked),,,,25 µg/mL
Cn1cc(NC(=O)C(CC(N)=O)NC(=O)c2ccc(NC(=O)c3ccc(C#N)cc3)cc2)cc1-c1nc2ccc(C(=O)Nc3ccc(C(=O)O)cc3)c(O)c2[nH]1 (centres unmarked),,PA14,,> 64 µg/mL
Cc1ccc2nc(-c3ccc([N+](=O)[O-])cc3)n(Cc3ccccc3)c2c1,broth dilution,ATCC27853,,128 µg/mL
c1ccc(NCc2ccc(Oc3ccccn3)cc2)cc1,,,,> 25 µg/mL
CC(C)Oc1c(NC(=O)c2ccc(NC(=O)[C@H](CC(N)=O)NC(=O)c3ccc(NC(=O)CCc4ccc(C#N)cc4)cc3)cc2)ccc(C(=O)Nc2ccc(C(=O)O)cc2)c1O,,PA14,,> 64 µg/mL
CN(C)[C@@H]1C(O)=C(C(N)=O)C(=O)[C@@]2(O)C(O)=C3C(=O)c4c(O)c(NC(=O)CNC(C)(C)C)nc(Cl)c4C[C@H]3C[C@@H]12.Cl.Cl.Cl,broth dilution,ATCC27853,,> 32 µg/mL
CC1=NN(CNC(=O)c2ccccn2)C(=O)C1=NNn1c(-c2ccccc2)nc2ccccc2c1=O,broth dilution,,24 h,52 µM
CN(C)[C@@H]1C(O)=C(C(N)=O)C(=O)[C@@]2(O)C(O)=C3C(=O)c4c(cc5ccc(CN6CC(F)(F)C6)cc5c4O)C[C@H]3C[C@@H]12,broth dilution,ATCC27853,,32 µg/mL
O=C(Nc1ccc2c(c1)OC(F)(F)O2)Nc1ccc(Cl)c(C(F)(F)F)c1,,DSM19882,,> 100 µM
COc1c(C)c(O)c(C)c(O)c1C(=O)/C=C/c1ccccc1,broth dilution,ATCC27853,,1250 µg/mL
Cc1ccc(C)n1-c1ccc(-c2nnc(-c3cccc([N+](=O)[O-])c3)[nH]2)cc1,broth dilution,ATCC10145,18 h,250 µg/mL
CO[C@H]1/C=C/O[C@@]2(C)Oc3c(C)c(O)c4c(O)c(c(/C=N/N5CCN(C)CC5)c(O)c4c3C2=O)NC(=O)/C(C)=C\C=C\[C@H](C)[C@H](O)[C@@H](C)[C@@H](O)[C@@H](C)[C@H](OC(C)=O)[C@@H]1C,,ATCC27853,,16 µg/mL
C[C@H]1[C@H](NC(=O)/C(=N\OC(C)(C)C(=O)O)c2csc(N)n2)C(=O)N1S(=O)(=O)O,agar dilution,PAO1,,4 µg/mL
CCCCCCC#Cc1cncc(-c2nnc(SCc3ccc([N+](=O)[O-])o3)n2C)c1,,,,≥ 20 µg/mL
C/C(=C\c1ccc(C#N)cc1)C(=O)Nc1ccc(C(=O)N[C@@H](CC(N)=O)C(=O)Nc2ccc(C(=O)Nc3ccc(C(=O)Nc4ccc(C(=O)O)cc4)c(O)c3OCC(C)C)cc2)cc1,,PA14,,> 64 µg/mL
CN(C)c1cc(CNCC(C)(C)C)c(O)c2c1C[C@H]1C[C@H]3[C@H](N(C)C)C(O)=C(C(N)=O)C(=O)[C@@]3(O)C(O)=C1C2=O,broth dilution,ATCC27853,,> 32 µg/mL
CC1(C)S[C@@H]2[C@H](NC(=O)C(C(=O)O)c3ccccc3)C(=O)N2[C@H]1C(=O)O (some centres unmarked),broth dilution,,,> 200 µM
CCCCCCC/C=C/C(=O)N1C(=O)/C(=C(/C)O)C(=O)C1CCC(=O)O (centres unmarked),,PA01,,> 200 µg/mL
Cc1ccc2nc(-c3ccc(Cl)cc3)n(Cc3ccccc3Cl)c2c1,broth dilution,ATCC27853,,512 µg/mL
CCCCCCCCCC(=O)Oc1c(C)c(O)c(C(=O)/C=C/c2ccccc2)c(OC)c1C,broth dilution,ATCC27853,,5000 µg/mL
CCCCCCC/C=C/C(=O)N1C(=O)/C(=C(/C)O)C(=O)C1CCCCN (centres unmarked),,PA01,,> 200 µg/mL
Cc1ccccc1NCc1ccc(Oc2ccccn2)cc1,,,,> 50 µg/mL
Cc1ncc(O)c2c1C[C@H]1C[C@H]3[C@H](N(C)C)C(O)=C(C(N)=O)C(=O)[C@@]3(O)C(O)=C1C2=O.Cl.Cl,broth dilution,ATCC27853,,16 µg/mL
O=c1cc(-c2ccccc2)oc2cc(O)cc(O)c12,broth dilution,PAO1,,128 µg/mL
O=C(Cc1ccc(O)c(O)c1)NCCCCCCCC[P+](c1ccccc1)(c1ccccc1)c1ccccc1.[Br-],broth dilution,ATCC27853,18 h,> 32 µg/mL
CC(C)Oc1c(-n2cc(-c3ccc(NC(=O)C(CC(N)=O)NC(=O)c4ccc(NC(=O)c5ccc(C#N)cc5)cc4)cc3)nn2)ccc(C(=O)Nc2ccc(C(=O)O)cc2)c1O (centres unmarked),,PA14,,8 µg/mL
CN(C)[C@@H]1C(O)=C(C(N)=O)C(=O)[C@@]2(O)C(O)=C3C(=O)c4c(cc5ccc(CN(C)S(C)(=O)=O)cc5c4O)C[C@H]3C[C@@H]12,broth dilution,ATCC27853,,32 µg/mL
CCN1CCN(C(=O)N[C@@H](C(=O)N[C@@H]2C(=O)N3[C@@H]2SC(C)(C)[C@@H]3C(=O)O)c2ccccc2)C(=O)C1=O,,,,12.5 µg/mL
C[C@@H](O)[C@H]1C(=O)N2C(C(=O)O)=C(S[C@@H]3CN[C@H](C(=O)N(C)C)C3)[C@H](C)[C@H]12,broth dilution,ATCC27853,,0.25 µg/mL
CN(C)[C@@H]1C(O)=C(C(N)=O)C(=O)[C@@]2(O)C(O)=C3C(=O)c4c(cnc(-c5ccccc5)c4O)C[C@H]3C[C@@H]12.Cl.Cl,broth dilution,ATCC27853,,> 32 µg/mL
CN(C)Cc1ccc2cc3c(c(O)c2c1)C(=O)C1=C(O)[C@]2(O)C(=O)C(C(N)=O)=C(O)[C@@H](N(C)C)[C@@H]2C[C@@H]1C3,broth dilution,ATCC27853,,32 µg/mL
O=C(Nc1ccc(S(=O)(=O)c2nccs2)cc1)c1cc(N=Nc2nccs2)ccc1O,broth dilution,,,100 µg/mL
CC(=O)NC1CN(Cc2ccc3cc4c(c(O)c3c2)C(=O)C2=C(O)[C@]3(O)C(=O)C(C(N)=O)=C(O)[C@@H](N(C)C)[C@@H]3C[C@@H]2C4)C1,broth dilution,ATCC27853,,32 µg/mL
CCCCCCC/C=C/C(=O)N1CC(=O)/C(=C(\C)O)C1=O,,PA01,,200 µg/mL
CO[C@@H](C(N)=O)[C@H](NC(=O)c1ccc(NC(=O)c2ccc(C#N)cc2)cc1)C(=O)Nc1ccc(C(=O)Nc2ccc(C(=O)Nc3ccc(C(=O)O)cc3)c(O)c2OC(C)C)cc1,,PA14,,0.5 µg/mL
CC1=NN(CNc2ccc(Cl)cc2)C(=O)C1=NNn1c(-c2ccccc2)nc2ccccc2c1=O,broth dilution,,24 h,51.5 µM
O=c1cc(-c2ccc(O)c(O)c2)oc2cc(O)cc(O)c12,broth dilution,PAO1,,256 µg/mL
Cc1ccc(C)n1-c1ccc(-c2nnc(-c3c(Cl)cccc3Cl)[nH]2)cc1,broth dilution,ATCC10145,18 h,62.5 µg/mL
CC(C)(C)OCC1NC(=O)C(C(=O)NC(C(=O)NC2C(=O)N3C2SC(C)(C)C3C(=O)O)c2ccccc2)=C1O (centres unmarked),,,,12.5 µg/mL
C/C(=C\c1ccc(O)cc1)C(=O)Nc1ccc(C(=O)N[C@@H](CC(N)=O)C(=O)Nc2ccc(C(=O)Nc3ccc(C(=O)Nc4ccc(C(=O)O)cc4)c(O)c3OC(C)C)cc2)cc1,,PA14,,1 µg/mL
NC[C@H]1O[C@H](O[C@H]2[C@H](O)[C@@H](O[C@H]3O[C@H](CO)[C@@H](O)[C@H](N)[C@H]3O)[C@H](N)C[C@@H]2N)[C@H](N)C[C@@H]1O,broth dilution,CMCC10104,,26.7 µM
NC1CCCCc2c1[nH]c1ccc(Cl)c(Cl)c21 (centres unmarked),broth dilution,PAO1,18 h,256 µg/mL
Cc1ccc(C)n1-c1ccc(-c2nnc(-c3ccccc3[N+](=O)[O-])[nH]2)cc1,broth dilution,ATCC10145,18 h,250 µg/mL
O=C1NN=C(N=Cc2ccc(O)c(O)c2)C1=NNn1c(-c2ccccc2)nc2ccccc2c1=O,broth dilution,,24 h,53.5 µM
